Experimental data as given in ChEMBL document CHEMBL5113557, “Structural Basis for Inhibition of Mutant EGFR with Lazertinib (YH25448)” (ACS Med Chem Lett, 2022).
Activity calls are given as the source filed them. The calls are words filed in the database; no cut-off is given here.

Key:
BaF3 [1] = experiment: Antiproliferative activity against mouse BAF3 cells harboring EGFR L858R/T790M mutant after 72 hrs by resazurin dye-based fluorescence assay; assay type: functional, cell-based; settings: BaF3, 72 h
In short: (§1)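 Ba/F3 cells engineered to express each target were exposed to inhibitor for 72 h, after which proliferation was measured.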

[2] = target: T1, Receptor tyrosine-protein kinase erbB-2 (Homo sapiens, UniProt P04626); experiment: Inhibition of recombinant human N-terminal GST-tagged HER2 wild type (679 to 1255 residues) expressed in baculovirus infected Sf9 insect cells using AQT0794 measured up to 240 mins by fluorescence assay
T1 sequence (P04626 whole entry, the tested form may be a part): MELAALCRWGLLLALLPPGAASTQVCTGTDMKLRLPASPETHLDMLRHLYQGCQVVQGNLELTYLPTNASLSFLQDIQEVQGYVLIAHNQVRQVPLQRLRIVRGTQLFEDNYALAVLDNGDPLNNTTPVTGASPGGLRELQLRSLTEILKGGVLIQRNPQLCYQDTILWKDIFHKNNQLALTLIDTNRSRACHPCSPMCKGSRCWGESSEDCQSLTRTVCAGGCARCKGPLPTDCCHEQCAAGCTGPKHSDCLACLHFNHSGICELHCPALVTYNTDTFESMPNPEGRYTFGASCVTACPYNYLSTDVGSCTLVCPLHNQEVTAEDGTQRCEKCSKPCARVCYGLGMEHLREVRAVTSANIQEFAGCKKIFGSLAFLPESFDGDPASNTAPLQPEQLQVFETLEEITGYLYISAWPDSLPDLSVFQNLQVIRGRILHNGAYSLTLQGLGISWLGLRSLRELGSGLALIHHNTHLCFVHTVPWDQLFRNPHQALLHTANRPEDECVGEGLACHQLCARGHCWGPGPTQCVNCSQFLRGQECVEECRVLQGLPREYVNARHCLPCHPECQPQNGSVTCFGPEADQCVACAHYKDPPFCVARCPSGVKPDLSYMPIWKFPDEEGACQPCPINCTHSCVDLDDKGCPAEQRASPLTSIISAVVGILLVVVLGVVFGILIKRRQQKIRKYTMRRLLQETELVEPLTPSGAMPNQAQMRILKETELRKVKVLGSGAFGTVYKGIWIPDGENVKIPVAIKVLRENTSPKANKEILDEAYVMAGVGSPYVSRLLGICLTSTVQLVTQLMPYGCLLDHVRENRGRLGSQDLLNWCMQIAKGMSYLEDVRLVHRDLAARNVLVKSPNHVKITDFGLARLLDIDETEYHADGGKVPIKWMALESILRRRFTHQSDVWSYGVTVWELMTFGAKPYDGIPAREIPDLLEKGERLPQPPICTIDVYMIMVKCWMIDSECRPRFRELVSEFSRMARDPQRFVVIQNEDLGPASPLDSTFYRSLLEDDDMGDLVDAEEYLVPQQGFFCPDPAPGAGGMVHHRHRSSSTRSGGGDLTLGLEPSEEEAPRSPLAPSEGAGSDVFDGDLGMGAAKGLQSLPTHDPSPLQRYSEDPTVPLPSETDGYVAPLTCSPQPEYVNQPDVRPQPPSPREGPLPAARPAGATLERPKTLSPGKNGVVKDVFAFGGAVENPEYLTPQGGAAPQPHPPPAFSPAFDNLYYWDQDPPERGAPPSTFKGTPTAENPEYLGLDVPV
In short: (§2)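 Time-dependent kinetic assay on the HER2 kinase domain with 1000 μM ATP and 15 μM Sox-based substrate sensor. Data come from a single experiment run in duplicate. kinact and Ki were obtained from a two-step fit, and errors are the standard error from the fit.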

[3] = target: T1, Receptor tyrosine-protein kinase erbB-2; experiment: Inhibition of HER2 in human BT474 cells assessed as reduction in autophosphorylation at Y1221/1222 residue at 5 to 100 nM after 6 hrs by Western blot analysis; assay type: cell-based; settings: BT-474, dose 5-100 nM
In short: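 BT474 HER2-overexpressing breast cancer cells were treated with inhibitor at a range of doses for 6 h. Phospho-HER2 (pY1221/1222) was detected by Western blot. The blots shown are representative of three independent experiments.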

BaF3 [4] = experiment: Antiproliferative activity against mouse BAF3 cells harboring EGFR L858R mutant after 72 hrs by resazurin dye-based fluorescence assay; assay type: functional, cell-based; settings: BaF3, 72 h; in short: as §1
[5] = system: Epidermal growth factor receptor (Homo sapiens), P00533 [L858R,T790M]; settings: NCI-H1975, dose 5-50 nM, time 2.0 hrs
Sequence of Epidermal growth factor receptor (Homo sapiens), P00533 [L858R,T790M] (P00533 whole entry T790M/L858R, looked up, the tested form may be a part): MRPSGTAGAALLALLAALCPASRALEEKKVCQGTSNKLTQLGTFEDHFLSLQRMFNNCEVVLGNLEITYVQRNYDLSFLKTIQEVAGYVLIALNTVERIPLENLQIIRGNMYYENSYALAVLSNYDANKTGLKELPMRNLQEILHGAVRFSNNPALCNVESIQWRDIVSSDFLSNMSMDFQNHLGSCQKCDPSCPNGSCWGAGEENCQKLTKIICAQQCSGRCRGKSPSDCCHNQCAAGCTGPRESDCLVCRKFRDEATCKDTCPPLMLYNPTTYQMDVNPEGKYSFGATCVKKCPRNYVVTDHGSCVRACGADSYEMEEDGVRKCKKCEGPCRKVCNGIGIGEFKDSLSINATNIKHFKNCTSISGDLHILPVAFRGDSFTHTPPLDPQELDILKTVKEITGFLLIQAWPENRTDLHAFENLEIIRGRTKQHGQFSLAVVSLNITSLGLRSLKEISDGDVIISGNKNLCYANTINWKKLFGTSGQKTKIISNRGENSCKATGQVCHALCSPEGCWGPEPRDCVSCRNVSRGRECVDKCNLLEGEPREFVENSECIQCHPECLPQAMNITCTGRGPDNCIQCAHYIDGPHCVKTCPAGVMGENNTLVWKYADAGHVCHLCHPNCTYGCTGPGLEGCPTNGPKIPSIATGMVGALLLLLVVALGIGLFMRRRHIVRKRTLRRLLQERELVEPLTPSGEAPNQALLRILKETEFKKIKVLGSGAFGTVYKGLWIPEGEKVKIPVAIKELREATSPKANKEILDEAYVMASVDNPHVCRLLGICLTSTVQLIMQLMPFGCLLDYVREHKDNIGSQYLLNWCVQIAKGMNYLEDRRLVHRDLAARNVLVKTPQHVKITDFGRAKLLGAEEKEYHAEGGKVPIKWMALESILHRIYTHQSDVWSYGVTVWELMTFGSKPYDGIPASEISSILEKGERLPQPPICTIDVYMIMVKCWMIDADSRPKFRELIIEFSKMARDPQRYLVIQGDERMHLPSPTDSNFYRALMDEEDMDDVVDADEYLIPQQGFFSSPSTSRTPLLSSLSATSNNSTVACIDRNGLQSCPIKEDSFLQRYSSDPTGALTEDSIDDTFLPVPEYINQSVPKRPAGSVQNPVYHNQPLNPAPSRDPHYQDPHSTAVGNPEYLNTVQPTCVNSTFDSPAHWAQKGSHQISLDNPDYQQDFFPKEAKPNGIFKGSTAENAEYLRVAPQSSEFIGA

[6] = target: T2, Epidermal growth factor receptor (Homo sapiens, UniProt P00533); experiment: Inhibition of recombinant human N-terminal GST-tagged EGFR wild type (669 to 1210 residues) expressed in baculovirus infected Sf21 insect cells insect cells using AQT0734 as substrate measured up to 240 mins by fluorescence assay
T2 sequence (P00533 whole entry, the tested form may be a part): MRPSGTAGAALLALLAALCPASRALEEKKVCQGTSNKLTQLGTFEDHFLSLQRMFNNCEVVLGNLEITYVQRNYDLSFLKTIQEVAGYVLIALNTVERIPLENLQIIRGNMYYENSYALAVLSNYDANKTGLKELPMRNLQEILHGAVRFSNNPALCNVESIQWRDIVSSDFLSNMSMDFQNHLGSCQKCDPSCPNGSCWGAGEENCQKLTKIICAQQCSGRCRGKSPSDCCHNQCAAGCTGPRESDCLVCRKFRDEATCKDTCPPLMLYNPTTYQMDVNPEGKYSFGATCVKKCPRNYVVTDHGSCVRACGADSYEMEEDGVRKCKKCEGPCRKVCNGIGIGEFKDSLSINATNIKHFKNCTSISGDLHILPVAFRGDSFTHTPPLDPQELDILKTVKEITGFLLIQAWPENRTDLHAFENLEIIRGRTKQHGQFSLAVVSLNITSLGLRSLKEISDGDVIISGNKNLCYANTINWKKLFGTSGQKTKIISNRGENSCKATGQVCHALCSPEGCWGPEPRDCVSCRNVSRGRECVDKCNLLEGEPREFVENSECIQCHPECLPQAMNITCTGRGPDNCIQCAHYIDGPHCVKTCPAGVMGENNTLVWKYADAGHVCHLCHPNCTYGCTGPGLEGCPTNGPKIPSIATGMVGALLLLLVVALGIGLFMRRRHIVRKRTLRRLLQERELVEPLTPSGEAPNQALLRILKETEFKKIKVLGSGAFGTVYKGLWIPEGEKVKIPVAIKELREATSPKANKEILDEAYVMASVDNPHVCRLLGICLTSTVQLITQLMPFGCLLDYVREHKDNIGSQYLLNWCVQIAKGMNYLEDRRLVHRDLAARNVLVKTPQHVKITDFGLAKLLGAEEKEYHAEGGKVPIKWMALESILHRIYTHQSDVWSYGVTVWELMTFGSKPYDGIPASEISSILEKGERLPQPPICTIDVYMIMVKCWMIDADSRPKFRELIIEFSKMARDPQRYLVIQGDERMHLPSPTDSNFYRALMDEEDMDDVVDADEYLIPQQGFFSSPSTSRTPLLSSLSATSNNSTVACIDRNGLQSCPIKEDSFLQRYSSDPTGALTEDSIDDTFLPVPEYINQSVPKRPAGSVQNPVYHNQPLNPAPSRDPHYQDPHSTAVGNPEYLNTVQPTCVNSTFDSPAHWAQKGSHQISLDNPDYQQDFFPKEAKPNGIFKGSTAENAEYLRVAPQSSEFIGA

[7] = target: Epidermal growth factor receptor (Homo sapiens, UniProt P00533, L858R/T790M); experiment: Inhibition of recombinant human N-terminal GST-tagged EGFR (669 to 1210 residues) (unknown origin) L858R/T790M mutant expressed in baculovirus infected Sf21 insect cells using AQT0734 as substrate measured up to 240 mins by fluorescence assay
Sequence of Epidermal growth factor receptor (Homo sapiens, UniProt P00533, L858R/T790M) (P00533 25-1210 T790M/L858R limits assumed): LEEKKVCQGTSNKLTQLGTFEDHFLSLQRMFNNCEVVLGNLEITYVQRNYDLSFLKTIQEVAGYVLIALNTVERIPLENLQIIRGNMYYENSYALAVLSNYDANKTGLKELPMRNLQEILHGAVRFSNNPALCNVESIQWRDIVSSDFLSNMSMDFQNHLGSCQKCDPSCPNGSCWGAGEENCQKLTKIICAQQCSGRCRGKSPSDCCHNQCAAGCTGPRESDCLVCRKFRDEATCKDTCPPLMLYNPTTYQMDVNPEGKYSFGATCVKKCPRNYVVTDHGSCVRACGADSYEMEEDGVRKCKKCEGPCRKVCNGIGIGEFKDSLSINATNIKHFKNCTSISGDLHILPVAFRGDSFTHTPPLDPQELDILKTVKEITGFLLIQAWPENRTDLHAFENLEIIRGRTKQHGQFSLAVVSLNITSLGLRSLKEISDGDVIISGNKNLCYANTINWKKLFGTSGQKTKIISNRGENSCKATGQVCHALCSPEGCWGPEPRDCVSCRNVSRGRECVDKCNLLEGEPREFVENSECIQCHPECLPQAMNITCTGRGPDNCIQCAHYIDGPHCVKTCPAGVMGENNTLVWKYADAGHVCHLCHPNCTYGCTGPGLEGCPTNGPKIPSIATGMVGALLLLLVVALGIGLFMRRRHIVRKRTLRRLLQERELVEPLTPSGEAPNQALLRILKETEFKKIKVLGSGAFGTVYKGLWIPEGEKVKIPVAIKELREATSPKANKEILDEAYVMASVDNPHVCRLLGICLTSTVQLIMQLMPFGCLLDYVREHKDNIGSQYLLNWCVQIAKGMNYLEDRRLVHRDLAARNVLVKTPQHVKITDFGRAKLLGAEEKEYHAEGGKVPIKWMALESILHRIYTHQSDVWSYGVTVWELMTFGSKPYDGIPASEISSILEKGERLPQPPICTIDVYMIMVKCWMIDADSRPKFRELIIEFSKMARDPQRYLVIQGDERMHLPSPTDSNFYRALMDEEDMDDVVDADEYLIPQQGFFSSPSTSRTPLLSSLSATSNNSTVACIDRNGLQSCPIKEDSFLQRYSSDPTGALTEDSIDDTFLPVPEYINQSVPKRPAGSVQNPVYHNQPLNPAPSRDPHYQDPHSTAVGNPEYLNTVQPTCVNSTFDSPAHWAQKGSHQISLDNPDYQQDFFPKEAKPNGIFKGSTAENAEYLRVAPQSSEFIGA

[8] = target: T1, Receptor tyrosine-protein kinase erbB-2; experiment: Inhibition of recombinant human N-terminal GST-tagged HER2 wild type (679 to 1255 residues) expressed in baculovirus infected Sf9 insect cells assessed as Kinact using AQT0794 as substrate measured up to 240 mins by fluorescence assay; in short: as §2
[9] = target: T1, Receptor tyrosine-protein kinase erbB-2; experiment: Inhibition of recombinant human N-terminal GST-tagged HER2 wild type (679 to 1255 residues) expressed in baculovirus infected Sf9 insect cells assessed as Kinact/Ki ratio using AQT0794 measured up to 240 mins by fluorescence assay; in short: as §2
Homo sapiens [10] = organism: Homo sapiens; experiment: Selectivity ratio of Kinact/Ki for human N-terminal GST-tagged EGFR (669 to 1210 residues) (unknown origin) L858R/T790M mutant to Kinact/Ki for human N-terminal GST-tagged EGFR wild type (669 to 1210 residues) (unknown origin)
Homo sapiens [11] = organism: Homo sapiens; experiment: Selectivity ratio of Ki for human N-terminal GST-tagged EGFR wild type (669 to 1210 residues) (unknown origin) to Ki for human N-terminal GST-tagged EGFR L858R/T790M mutant (669 to 1210 residues) (unknown origin)
Homo sapiens [12] = organism: Homo sapiens; experiment: Selectivity ratio of Kinact for human N-terminal GST-tagged EGFR (669 to 1210 residues) (unknown origin) L858R/T790M mutant to Kinact for human N-terminal GST-tagged EGFR wild type (669 to 1210 residues) (unknown origin)
BaF3 [13] = experiment: Antiproliferative activity against mouse BAF3 cells harboring HER2 wild type after 72 hrs by resazurin dye-based fluorescence assay; assay type: functional, cell-based; settings: BaF3, 72 h; in short: as §1
[14] = target: T2, Epidermal growth factor receptor; settings: Sf21, time <= 240.0 min
[15] = system: Epidermal growth factor receptor (Homo sapiens), P00533 [L858R,T790M]; settings: Sf21, time <= 240.0 min

Compound	EC50 (BaF3 [1])	Ki [2]	inhibition [3]	EC50 (BaF3 [4])	inhibition [5]	Ki [6]	Ki [7]	Kinact [8]	Ratio [9]	Selectivity ratio (Homo sapiens [10])	Ratio Ki (Homo sapiens [11])	Selectivity ratio (Homo sapiens [12])	EC50 (BaF3 [13])	Kinact [14]	Kinact [15]
C=CC(=O)Nc1ccc(OC)c(Nc2cc(-c3[nH]c(SC)nc3-c3ccc(F)cc3)ccn2)c1	21 nM	142 nM	Active	0.51 nM	Active	–	–	–	–	–	–	–	–	–	–
C=CC(=O)Nc1cc(Nc2nccc(-n3cc(CN(C)C)c(-c4ccccc4)n3)n2)c(OC)cc1N1CCOCC1 [LAZERTINIB]	7.4 nM	437 nM	Active	4.8 nM	Active	271 nM	34 nM	0.166 min⁻¹	6310 M⁻¹ s⁻¹	3.2	8	0.36	> 100 nM	0.648 min⁻¹	0.235 min⁻¹
C=CC(=O)Nc1cc(Nc2nccc(-c3cn(C)c4ccccc34)n2)c(OC)cc1N(C)CCN(C)C [OSIMERTINIB]	14 nM	–	Active	3.2 nM	–	–	–	–	–	–	–	–	34 nM	–	–
